From ChEMBL document CHEMBL1140196, “Synthesis and biological activities of some new fluorinated coumarins and 1-aza coumarins” (Eur J Med Chem, 2008) come the findings set out here.

For data set [1], the system named is Escherichia coli. Briefly: Antibacterial activity against Escherichia coli at 100 ug/mL after 48 hrs by cup-plate method. It is filed as functional.
Data set [2] concerns Escherichia coli. Put plainly: Antibacterial activity against Escherichia coli at 50 ug/mL after 48 hrs by cup-plate method. Format: functional.
The test system of data set [3] is Escherichia coli. Briefly: Antibacterial activity against Escherichia coli at 25 ug/mL after 48 hrs by cup-plate method. Format: functional. The following applies: for zone of inhibition at 25 µg/mL: read-out: IZ.
The test system of data set [4] is Bacillus. Put plainly: Antibacterial activity against […] at 100 ug/mL after 48 hrs by cup-plate method. Format: functional.
Data set [5] relates to Bacillus. Put plainly: Antibacterial activity against […] at 50 ug/mL after 48 hrs by cup-plate method. It is filed as functional.
The test system of data set [6] is Bacillus. Briefly: Antibacterial activity against […] at 25 ug/mL after 48 hrs by cup-plate method. Format: functional. To be noted: for zone of inhibition at 25 µg/mL: read-out: IZ.
Data set [7] deals with Aspergillus niger. Briefly: Antifungal activity against Aspergillus niger at 100 ug/mL after 48 hrs by cup-plate method. It is filed as functional.
Data set [8] has as its system Aspergillus niger. Put plainly: Antifungal activity against Aspergillus niger at 50 ug/mL after 48 hrs by cup-plate method. It is filed as functional.
In data set [9] the test system is Aspergillus niger. Briefly: Antifungal activity against Aspergillus niger at 25 ug/mL after 48 hrs by cup-plate method. It is filed as functional. To be noted: for zone of inhibition at 25 µg/mL: read-out: IZ.
Data set [10] has as its system Macrophomina phaseolina. Put plainly: Antifungal activity against Rhizoctonia bataticola at 100 ug/mL after 48 hrs by cup-plate method. Format: functional.
The subject of data set [11] is Macrophomina phaseolina. Put plainly: Antifungal activity against Rhizoctonia bataticola at 50 ug/mL after 48 hrs by cup-plate method. It is filed as functional.
Data set [12] relates to Macrophomina phaseolina. Briefly: Antifungal activity against Rhizoctonia bataticola at 25 ug/mL after 48 hrs by cup-plate method. Format: functional.
The nature of data set [13]: Acute toxicity in ip dosed albino mouse after 24 hrs. It is filed as organism-based. The following applies: in vivo. The method in brief: (§1)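 Groups of six albino mice (20–25 g), fasted overnight, dosed once orally or intraperitoneally at 100 to 1000 mg kg^-1 body weight. Observed for 24 h for mortality and signs of acute toxicity (altered motor activity, tremors, convulsion, sedation, lacrimation). LD50 cut-off set at the highest dose tested, 1000 mg kg^-1.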

Data set [14] is described as follows: Acute toxicity in po dosed albino mouse after 24 hrs. It is filed as organism-based. To be noted: in vivo. The method in brief:
as §1

Data set [15] has as its system Rattus norvegicus. Put plainly: Gastrointestinal toxicity in Wistar rat assessed as ulcerogenic effect at 400 mg/kg, po administered twice at 2 hrs interval after 4 hrs. Format: organism-based. More on the design: dose 400 mg/kg, route oral. The following applies: in vivo. Summed up:
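Male Wistar rats fasted 36 h, then given 400 mg/kg orally twice, 2 h apart. Animals killed 4 h later and the stomach examined for lesions; ulcer index recorded.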

Another data set concerns Mus musculus. Put plainly: Analgesic activity in albino mouse assessed as inhibition of acetic acid-induced writhing at 10 mg/kg, po. It is filed as functional. Summed up:
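Acetic acid writhing test: 0.6% acetic acid at 0.1 ml/10 g given intraperitoneally to albino mice of both sexes (18–22 g). Compounds given orally at 10 mg/kg as a suspension in 5% carboxymethyl cellulose. Indomethacin 10 mg/kg was the reference under the same conditions.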

Data set [16] relates to Rattus norvegicus. Put plainly: Antiinflammatory activity in Wistar rat assessed as inhibition of formalin-induced paw oedema volume at 100 mg/kg, po administered 30 mins before formalin challenge after 1 hr relative to control. It is filed as functional. The method in brief:
(§2)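 Oral dosing at 100 mg/kg as a 2% CMC suspension, 30 min before injecting 3.5% formalin into the paw. Groups of six Wistar rats of either sex. Paw volume read by mercury-displacement plethysmograph at 0 h (right after formalin) and at 1, 2, 3, 4 and 5 h. Percent inhibition versus plain 2% CMC controls; SEM reported.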

Data set [17] relates to Rattus norvegicus. Put plainly: Antiinflammatory activity in Wistar rat assessed as inhibition of formalin-induced paw oedema volume at 100 mg/kg, po administered 30 mins before formalin challenge after 2 hrs relative to control. It is filed as functional. Summed up: as §2
For data set [18], the system named is Rattus norvegicus. Put plainly: Antiinflammatory activity in Wistar rat assessed as inhibition of formalin-induced paw oedema volume at 100 mg/kg, po administered 30 mins before formalin challenge after 3 hrs relative to control. Format: functional. Summed up:
as §2

For data set [19], the system named is Rattus norvegicus. Put plainly: Antiinflammatory activity in Wistar rat assessed as inhibition of formalin-induced paw oedema volume at 100 mg/kg, po administered 30 mins before formalin challenge after 4 hrs relative to control. It is filed as functional. Summed up:
as §2

Data set [20] deals with Rattus norvegicus. Put plainly: Antiinflammatory activity in Wistar rat assessed as inhibition of formalin-induced paw oedema volume at 100 mg/kg, po administered 30 mins before formalin challenge after 5 hrs relative to control. It is filed as functional. Summed up:
as §2

Data set [21] relates to Rattus norvegicus. Put plainly: Gastrointestinal toxicity in Wistar rat assessed as ulcerogenic effect at 10 mg/kg, po administered twice at 2 hrs interval after 4 hrs. Format: organism-based. Further details: dose 10 mg/kg, route oral. The following applies: in vivo. The method in brief: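 Male Wistar rats fasted 36 h, then given indomethacin suspended in 1% CMC orally at 2 × 10 mg/kg, 2 h apart. Animals killed after 4 h and the stomach examined for lesions; ulcer index recorded.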

The test system of data set [22] is Rattus norvegicus. Put plainly: Antiinflammatory activity in Wistar rat assessed as inhibition of formalin-induced paw oedema volume at 10 mg/kg, po administered 30 mins before formalin challenge after 1 hr relative to control. It is filed as functional. The method in brief:
(§3)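 Reference arm of the formalin paw-oedema test: oral dose of 10 mg/kg, 30 min before 3.5% formalin, in groups of six Wistar rats of either sex. Paw volume read by mercury-displacement plethysmograph at 0 to 5 h. Percent inhibition versus 2% CMC vehicle controls.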

Data set [23] concerns Rattus norvegicus. Briefly: Antiinflammatory activity in Wistar rat assessed as inhibition of formalin-induced paw oedema volume at 10 mg/kg, po administered 30 mins before formalin challenge after 2 hrs relative to control. Format: functional. Summed up:
as §3

For data set [24], the system named is Rattus norvegicus. Briefly: Antiinflammatory activity in Wistar rat assessed as inhibition of formalin-induced paw oedema volume at 10 mg/kg, po administered 30 mins before formalin challenge after 3 hrs relative to control. Format: functional. The method in brief: as §3
In data set [25] the test system is Rattus norvegicus. Put plainly: Antiinflammatory activity in Wistar rat assessed as inhibition of formalin-induced paw oedema volume at 10 mg/kg, po administered 30 mins before formalin challenge after 4 hrs relative to control. Format: functional. Summed up: as §3
Data set [26] relates to Rattus norvegicus. Put plainly: Antiinflammatory activity in Wistar rat assessed as inhibition of formalin-induced paw oedema volume at 10 mg/kg, po administered 30 mins before formalin challenge after 5 hrs relative to control. Format: functional. The method in brief: as §3

Take `O=c1cc(CNc2ccc(F)cc2)c2ccc(Cl)cc2[nH]1`: the inhibition at 100 µg/mL in the data set with Escherichia coli [1] was 73%; in the data set on Bacillus [4] it was 78%; in the data set on Aspergillus niger [7] it was 80%; in the data set on Macrophomina phaseolina [10], 79%. Also, the inhibition at 50 µg/mL worked out at 54% with Escherichia coli [2], 44% in the data set with Bacillus [5], 52% with Aspergillus niger [8] and 62% in the data set on Macrophomina phaseolina [11]. For the same molecule, the inhibition at 25 µg/mL in the data set with Escherichia coli [3] was found to be 32%; in the data set on Bacillus [6] it was 27%; with Aspergillus niger [9], 41%; in the data set with Macrophomina phaseolina [12], 48%. Besides, the zone of inhibition at 25 µg/mL with Escherichia coli [3] came out at 68 mm; in the data set with Bacillus [6], 58 mm; in the data set with Aspergillus niger [9], 78 mm. The LD50 at 24 h is > 700 mg/kg in data set [13] and > 1000 mg/kg in data set [14]. In addition, the UI in the data set with Rattus norvegicus [15] turned out to be 61.42. The inhibition in vivo at 10 mg/kg with Mus musculus came to 28.6%. The inhibition in vivo at 100 mg/kg in the data set on Rattus norvegicus [16] came to 4%; in the data set with Rattus norvegicus [17], 4%; in the data set with Rattus norvegicus [18], 42%; in the data set on Rattus norvegicus [19] it was 57%; with Rattus norvegicus [20], 77%.

In the case of `O=c1cc(COc2ccc(F)cc2)c2cc(Cl)ccc2[nH]1`, the inhibition at 100 µg/mL in the data set with Escherichia coli [1] was determined as 81%; with Bacillus [4], 80%; in the data set on Aspergillus niger [7] it was 75%; in the data set on Macrophomina phaseolina [10] it was 84%. For the same molecule, the inhibition at 50 µg/mL worked out at 62% in the data set with Escherichia coli [2], 51% with Bacillus [5], 44% with Aspergillus niger [8] and 68% in the data set with Macrophomina phaseolina [11]. Further, the inhibition at 25 µg/mL came out at 45% in the data set on Escherichia coli [3], 28% with Bacillus [6], 29% in the data set on Aspergillus niger [9] and 50% in the data set on Macrophomina phaseolina [12]. For the same molecule, the zone of inhibition at 25 µg/mL amounted to 88 mm in the data set with Escherichia coli [3], 60 mm with Bacillus [6] and 62 mm in the data set with Aspergillus niger [9]. The LD50 at 24 h in [13] is > 800 mg/kg; in data set [14], > 1000 mg/kg. The UI with Rattus norvegicus [15] is 71.42. Also, in the data set with Mus musculus, the inhibition in vivo at 10 mg/kg was 26.9%. The inhibition in vivo at 100 mg/kg with Rattus norvegicus [16] worked out at 39%; in the data set on Rattus norvegicus [17], 28%; in the data set on Rattus norvegicus [18], 57%; with Rattus norvegicus [19], 71%; with Rattus norvegicus [20], 80%.

In the case of `O=c1cc(COc2ccc(F)cc2)c2ccc(Cl)cc2[nH]1`, the inhibition at 100 µg/mL is 78% with Escherichia coli [1], 76% with Bacillus [4], 79% in the data set on Aspergillus niger [7] and 86% in the data set on Macrophomina phaseolina [10]. The inhibition at 50 µg/mL in the data set with Escherichia coli [2] is 56%; in the data set on Bacillus [5], 40%; in the data set on Aspergillus niger [8], 47%; with Macrophomina phaseolina [11], 72%. The inhibition at 25 µg/mL worked out at 34% in the data set with Escherichia coli [3], 22% in the data set with Bacillus [6], 34% in the data set with Aspergillus niger [9] and 55% in the data set with Macrophomina phaseolina [12]. For the same molecule, the zone of inhibition at 25 µg/mL in the data set with Escherichia coli [3] turned out to be 72 mm; with Bacillus [6], 52 mm; with Aspergillus niger [9] it was 68 mm. Moreover, the values for the LD50 at 24 h in [13] and in [14] were > 800 mg/kg and > 1000 mg/kg, respectively. For the same molecule, the UI with Rattus norvegicus [15] was found to be 67.5. Moreover, the inhibition in vivo at 10 mg/kg with Mus musculus worked out at 61.3%. Moreover, the inhibition in vivo at 100 mg/kg with Rattus norvegicus [16] stood at 24%; in the data set on Rattus norvegicus [17], 24%; in the data set on Rattus norvegicus [18], 54%; with Rattus norvegicus [19] it was 66%; in the data set with Rattus norvegicus [20] it was 78%.

As for `COc1ccc2c(c1)c(CC(=O)O)c(C)n2C(=O)c1ccc(Cl)cc1` [INDOMETHACIN], the LD50 at 24 h in data set [13] turned out to be 15 mg/kg; in [14] it was 25 mg/kg. Further, the UI with Rattus norvegicus [21] is given as 185.14. Also, the inhibition in vivo at 10 mg/kg was determined as 46.2% with Mus musculus; 35% in the data set on Rattus norvegicus [22]; 43% in the data set on Rattus norvegicus [23]; 75% in the data set on Rattus norvegicus [24]; 76% in the data set on Rattus norvegicus [25]; 85% in the data set on Rattus norvegicus [26].

As to `O=c1cc(COc2ccc(F)cc2)c2cc(Cl)ccc2o1`, the inhibition at 100 µg/mL in the data set on Escherichia coli [1] was found to be 94%; in the data set on Bacillus [4], 97%; in the data set on Aspergillus niger [7] it was 89%; in the data set on Macrophomina phaseolina [10], 89%. Besides, the inhibition at 50 µg/mL is 60% in the data set with Escherichia coli [2], 71% in the data set on Bacillus [5], 71% with Aspergillus niger [8] and 74% in the data set with Macrophomina phaseolina [11]. For the same molecule, the inhibition at 25 µg/mL in the data set on Escherichia coli [3] turned out to be 51%; in the data set on Bacillus [6] it was 64%; in the data set with Aspergillus niger [9], 61%; in the data set with Macrophomina phaseolina [12], 65%. Further, the zone of inhibition at 25 µg/mL in the data set on Escherichia coli [3] came out at 92 mm. Besides, the values for the LD50 at 24 h in data set [13] and in data set [14] were > 700 mg/kg and > 1000 mg/kg, respectively. Also, the UI in the data set on Rattus norvegicus [15] was determined as 66.66. In the data set on Mus musculus, the inhibition in vivo at 10 mg/kg is 56.2%. In addition, the inhibition in vivo at 100 mg/kg in the data set with Rattus norvegicus [16] is 39%; in the data set with Rattus norvegicus [17], 38%; with Rattus norvegicus [18] it was 58%; in the data set with Rattus norvegicus [19] it was 71%; in the data set with Rattus norvegicus [20], 80%.

The term inhibition denotes how much of the control response was suppressed. As a reminder, the LD50 is the dose expected to kill half of the subjects tested. A lower LD50 goes with greater toxicity. As usually defined, the inhibition in vivo is the percentage by which the read-out fell short of the control.
